High-throughput results from PubChem.
The list is not random: actives were taken first. Their share in the collection is about 2.3%.
NR2E3 ag-1 – inhibitors of NR2E3-RetCOR corepressor binding, primary screen, NR2E3 agonist project, biochemical, TR-FRET, GST-NR2E3, biotin-RetCOR; Photoreceptor-specific nuclear receptor (Homo sapiens), Q9Y5X4; 1536-well; inhibition of corepressor binding, % at 4.78 µM; actives 0.12% (n = 320,000);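 active = percent inhibition above the cutoff of mean plus 3 SD of all tested compounds, set per screening campaign, cut at about 20% in these data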;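 note: 0% = DMSO wells and 100% = biotin wells as full block of FRET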
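Material: NR2E3–RetCOR corepressor complex / Incubation: Compound–protein incubation for 5 h at 4 °C / Dosing: compound at 4.8 µM, single dose / Detection: time-resolved FRET / Benchmarks: high control biotin, low control 0.6% DMSO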
COUP-TFII inh – NR2F2 transcriptional activity inhibitors, primary screen, cell-based, luciferase reporter, HEK293T, luminescence | COUP transcription factor 2 (Homo sapiens), P24468 | HEK293T NGFI-A luciferase reporter | inhibition, % at 8.6 µM | actives 0.7% (n = 370,000);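 active = inhibition above a per-plate cutoff, mean inhibition of test wells between control levels plus 3 SD, cut at about 38% in these data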;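 note: cells cotransfected with COUP-TFII expression vector driving the NGFI-A reporter; 0% = median of COUP-TF2 test wells and 100% = reporter-only cells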
Target sequence (P24468 whole entry, looked up): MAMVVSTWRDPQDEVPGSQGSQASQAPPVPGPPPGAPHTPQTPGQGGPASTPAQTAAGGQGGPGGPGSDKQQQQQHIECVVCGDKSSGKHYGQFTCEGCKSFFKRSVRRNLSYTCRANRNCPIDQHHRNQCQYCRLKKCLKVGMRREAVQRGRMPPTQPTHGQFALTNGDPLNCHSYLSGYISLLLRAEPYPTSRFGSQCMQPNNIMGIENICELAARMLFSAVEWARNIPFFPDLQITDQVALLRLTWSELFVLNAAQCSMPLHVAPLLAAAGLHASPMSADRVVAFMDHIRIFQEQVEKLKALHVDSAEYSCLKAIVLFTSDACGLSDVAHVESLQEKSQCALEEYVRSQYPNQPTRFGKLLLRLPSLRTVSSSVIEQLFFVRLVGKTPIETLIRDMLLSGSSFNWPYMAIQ
CHT allo act – CHT positive allosteric modulators, primary screen, cell-based, membrane potential dye, choline EC20; High affinity choline transporter 1 (Homo sapiens), Q9GZV3; CHT-expressing cells; active compounds read high; LV-AA mutant CHT in HEK293 cells; B-score at 10 µM; actives 0.49% (n = 310,000);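 active = initial fluorescence not abnormally high and integrated response B-score, plate-corrected, over 3 SD above library mean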
GalR3 antag – GalR3 antagonists in HEK293 cells, primary screen, cell-based, fluorescence readout | Galanin receptor type 3 (Homo sapiens), O60755 | HEK293 GalR3-CNG cAMP membrane potential fluorescence; galR3 body fused to GalR1 C-terminus | inhibition, % at 3 µM | actives 0.44% (n = 360,000);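 active = inhibition above the screen-wide average plus 3 SD, cut at about 13% in these data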;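 note: forskolin and galanin both at EC90 stimulate the cells; cAMP rise reported by CNG channel membrane potential dye signal; 0% = forskolin plus galanin with DMSO and 100% = forskolin alone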
Target sequence (O60755 1-299 limits assumed): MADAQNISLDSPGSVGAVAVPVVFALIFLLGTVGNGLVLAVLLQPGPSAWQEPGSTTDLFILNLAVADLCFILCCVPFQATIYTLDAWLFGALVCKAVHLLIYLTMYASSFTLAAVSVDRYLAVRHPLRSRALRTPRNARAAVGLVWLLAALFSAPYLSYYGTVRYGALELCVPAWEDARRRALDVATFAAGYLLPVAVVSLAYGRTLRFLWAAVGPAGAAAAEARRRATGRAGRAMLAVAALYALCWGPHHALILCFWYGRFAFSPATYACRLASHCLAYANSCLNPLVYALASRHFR
CHT inh – inhibitors of human choline transporter CHT | B-score at 10 µM | High affinity choline transporter 1 (Homo sapiens), Q9GZV3 | AID 488975, 2010 | actives 0.86% (n = 310,000) | CHT-expressing cells, membrane potential dye, choline response; active compounds read low;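 active = B-score over 3 SD under the library average, and starting fluorescence ratio not unusually high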;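 note: choline stimulus applied at its EC90 after an EC20 pre-addition; B-score computed on integrated fluorescence ratio after choline addition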
NR2E3 ag-2 – NR2E3 agonists in two-hybrid cells, primary screen, cell-based, luminescence, CHO-S, Gal4-NCOR/VP16-NR2E3 | Photoreceptor-specific nuclear receptor (Homo sapiens), Q9Y5X4 | luciferase | inhibition of corepressor binding, % at 3.98 µM | actives 0.35% (n = 360,000) | AID 602229, 2012;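 active = inhibition above the mean of all tested compounds plus 3 SD, cut at about 70% in these data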;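 note: 0% = DMSO with NR2E3 transfected cells and 100% = cells lacking NR2E3 construct; higher means lower luciferase signal from less NR2E3 corepressor binding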
NR2E3 ag conf – NR2E3 agonist confirmation in cells, cell-based, luminescence, CHO-S two-hybrid. actives 51% (n = 2,300). CHO-S mammalian two-hybrid NR2E3-NCOR, luciferase luminescence. shares compounds with NR2E3 ag-2. AID 624378, 2012. inhibition, % at 3.98 µM;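 active = average inhibition above a cutoff equal to the mean inhibition of all tested compounds plus one SD, cut at about 70% in these data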;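 note: 0% = DMSO in NR2E3 cells and 100% = DMSO in cells lacking NR2E3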
VP16 counter – GAL4-VP16 reporter modulators, confirmation, counter-screen for NR2E3 agonist project, cell-based, luminescence, CHO-S, high throughput; shares compounds with NR2E3 ag-2; actives 29% (n = 2,300); AID 624379, 2012; inhibition, % at 3.98 µM; CHO-S GAL4-VP16 luciferase reporter;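 active = mean inhibition above a cutoff equal to the average over all tested compounds plus one standard deviation, cut at about 70% in these data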;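 note: luciferase from a UAS reporter driven by GAL4-VP16 transactivation; 0% = DMSO with VP16-transfected cells and 100% = DMSO with cells lacking VP16; higher means less reporter light so more repression of VP16 activity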
* hit, by the source's call; i = inactive; · = not tested or not shown.

SMILES	NR2E3 ag-1	COUP-TFII inh	CHT allo act	GalR3 antag	CHT inh	NR2E3 ag-2	NR2E3 ag conf	VP16 counter
C=CCN(Cc1ccccc1)C(C#CC(=C)C)Cc1ccccc1 (stereo not given)	·	1	·	·	·	·	·	·
CSCCCNC(=O)c1oc(=O)c2ccccc2c1-c1ccc(C)cc1	·	9	·	·	·	·	·	·
CC(C)C[C@@H](CN1CCC[C@@H]1CN1C(=S)NC[C@@H]1Cc1ccc(O)cc1)N1C[C@H](Cc2ccccc2)N(CCc2ccccc2)C1=S	·	·	·	·	·	53	-3	25
OC(c1ccc(Cl)c(F)c1)c1ncc(-c2cccc(F)c2)[nH]1 (stereo not given)	·	-7	·	-5	·	73*	66	47
Cc1ccc(S(=O)(=O)NCc2ccc(C(=O)N3CCN(c4ccccc4)CC3)cc2)cc1	-2	5	i	-2	i	11	·	·
CC(=O)Nc1ccc(OCC(O)Cn2c3ccccc3c3ccccc32)cc1 (stereo not given)	5	-25	i	-2	i	-4	·	·
COc1ccc(C)cc1NC(=O)c1nnn(Cc2cccc(C(F)(F)F)c2)c1N	0	9	i	-4	i	63	85*	22
COc1ccc(-n2c(COc3ccc(Cl)cc3)nnc2SCC(=O)Nc2ccc3c(c2)OCO3)cc1	·	7	·	·	·	·	·	·
Oc1ccccc1C=NNC(=S)NC1CC2C=CC1C2 (stereo not given)	·	-22	·	-6	·	57	-90	-98
O[C@@H]1[C@@H](O)[C@H](n2c3ccc(Cl)cc3c3ccc4c5cc(Cl)ccc5[nH]c4c32)OC[C@H]1O	·	-41	·	·	·	·	·	·
CCc1ccccc1Nc1nn2c(=O)c3ccc(C(=O)NCc4ccccn4)cc3nc2s1	2	-29	i	-9	i	71*	76*	34
Cc1ccccc1C(=O)N1CCN(c2ccc(NC(=S)NC(=O)c3cccs3)cc2)CC1	6	7	i	-4	i	62	63	35
CCCCNS(=O)(=O)/C=C/c1cc(C)ccc1CNC(=O)OC(C)(C)C	·	0	·	·	·	·	·	·
C=CCN1C(=O)[C@@H](CC(=O)NCc2ccccc2)[C@]2(C(=O)OCC)CCCCC/C=C/12	·	-14	·	·	·	·	·	·
Cc1ccc(S(=O)(=O)N2[C@@H](c3ccc(Cl)c(Cl)c3)C(C(=O)O)=C[C@H]2CC2CCCC2)cc1	·	1	·	3	·	88*	82*	47
Cc1ccn2c(NC3CCCCC3)c(C)nc2c1	-4	-15	i	0	i	14	·	·
O=C(CN1CCCC1=O)NC1CCCc2c1cnn2-c1cc(F)cc(F)c1 (stereo not given)	0	4	i	-2	i	-23	·	·
COc1ccccc1-c1nnc2n1N=C(c1ccc3c(c1)OCO3)CS2	·	-80	·	·	·	·	·	·
CC(COc1cccc(Cl)c1)CN1CCC(C(O)(c2ccccc2)c2ccccc2)CC1 (stereo not given)	·	5	·	·	·	·	·	·
Cc1cc(C)nc(-n2nc(C)cc2Nc2ccccc2)n1	-3	28	i	-2	-5.2*	111*	12	6
Cc1cc(N2CCN(c3ccccc3)CC2)nc(-n2nc(C)cc2C)n1	-2	8	i	-4	i	82*	-13	12
COc1cc(OC)cc(-c2cc3nc(C)c(CCC(=O)NC(C)CCc4ccco4)c(C)n3n2)c1 (stereo not given)	2	26	i	-3	i	7	·	·
CC(OC(=O)c1cc(Br)ccc1O)C(=O)Nc1ccc(S(=O)(=O)N2CCCC2)cc1 (stereo not given)	-1	-2	i	-1	i	52	-23	-4
CSc1nnc(NC(=O)c2nc(S(=O)(=O)Cc3cccc(C)c3)ncc2Cl)s1	7	17	i	-8	i	49	47	10
CC(=O)C1(C(=O)NC2CCCC2)CC(c2ccccn2)=NO1 (stereo not given)	·	-25	·	·	·	·	·	·
SMILES	NR2E3 ag-1	COUP-TFII inh	CHT allo act	GalR3 antag	CHT inh	NR2E3 ag-2	NR2E3 ag conf	VP16 counter
CC(Oc1ccc2c3c(c(=O)oc2c1)CCCC3)C(=O)NCC1CCC(C(=O)O)CC1 (stereo not given)	-1	-4	i	1	i	-35	·	·
O=C(NNS(=O)(=O)c1ccc(F)cc1F)C1Cc2c(ccc3ccccc23)O1 (stereo not given)	3	15	i	-7	i	61	85*	72*
Cc1ccc(Nc2c(-c3ccccn3)nc3ccc(C)cn23)cc1	-2	16	i	-3	i	56	97*	61
COc1ccc(Cn2ccc3ccc(-c4ccc5ccn(Cc6ccc(F)cc6)c5c4)cc32)cc1	·	2	·	·	·	·	·	·
COc1ccc2oc(C(=O)OCC(=O)N3CCN(S(=O)(=O)c4ccc(C)cc4)CC3)c(C)c2c1	3	-1	i	-1	i	70*	86*	72*
CC(C)(C)c1ccc(-c2n[nH]c(=S)n2C2CCCC2)cc1	-1	27	i	-7	i	65	72*	61
C/C(C=NNC(=O)CSc1nnc(-c2ccc(Cl)cc2)n1-c1ccccc1)=C\c1ccccc1	·	-6	·	·	·	·	·	·
c1ccc(-c2nc3ccccn3c2NC2CCCC2)nc1	-2	4	i	-6	i	60	9	-19
CCCCCCCCNc1ncnc2ccccc12	0	·	i	·	i	92*	99*	92*
COc1ccc(NC(=O)c2sc(=O)n(Cc3ccc(F)c(Cl)c3)c2C)cc1OC	·	15	·	-1	·	57	76*	28
CCOc1ccc(/C(CCC(=O)O)=N/NC(=S)NCCc2ccccc2)cc1	1	-15	i	2	i	53	-4	-2
O=C(NC(=S)/C(=C1\CCCCCN1)[N+](=O)[O-])c1ccccc1	·	·	·	·	·	52	23	-11
Cc1ccc(C)c(NC(=O)c2ccc(CS(=O)(=O)Cc3ccccc3C)o2)c1	·	-4	·	·	·	·	·	·
Cc1ccc(S(=O)(=O)N2[C@@H](c3ccc(C(C)(C)C)cc3)C(C(=O)O)=CC[C@H]2c2cccs2)cc1	·	15	·	-2	·	51	-4	-5
